The structures appear in SMILES notation.

Test [1] deals with Aorta. The test can be described thus: Vasodilation of noradrenaline-induced contraction of Wistar Kyoto rat thoracic aorta at 20 uM. It is filed as functional. The method in brief:
(§1)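 Thoracic aorta rings (4 mm) from heparinized, pentobarbital-anaesthetized (40 mg/kg ip) Wistar Kyoto rats (250–300 g). Compounds added in DMSO to the organ bath once contraction reached a plateau; α-tocopherol, Trolox and vehicle served as controls. Where used, ODQ (1 µM) was added at least 10 min before the compound.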

Test [2] concerns Aorta. The test can be described thus: Vasodilation of noradrenaline-induced contraction of Wistar Kyoto rat thoracic aorta at 10 uM. Format: functional. The method in brief:
as §1

Another test deals with THP-1. The test can be described thus: Cytotoxicity against human THP1 cells by MTT assay. It is filed as functional, cell-based. The method in brief:
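Phorbol ester (100 ng/mL)-differentiated THP-1 cells, seeded 1 × 10^5/well in RPMI with fetal serum, attached 48 h at 37 °C in 5% CO2, then exposed 24 h to compounds at 1–500 µM. MTT added to 0.2 mg/mL for 3 h at 37 °C, formazan dissolved in DMSO, A560 read. IC50 is the concentration halving control absorbance; mean of at least three determinations.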
(In general: Tetrazolium assays rely on reduction of a dye to a coloured formazan, in cell work by metabolically active cells.)

A further test has as its system J774. The test can be described thus: Cytotoxicity against mouse J774 cells by MTT assay. Format: cell-based. The method in brief: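 J774.1 macrophages, kept in DMEM with 10% heat-inactivated FCS, seeded 1 × 10^5/well in RPMI with fetal serum and left to attach 48 h (37 °C, 5% CO2). Compounds at 1–500 µM for 24 h. Viability by MTT reduction (0.2 mg/mL, 3 h, 37 °C), formazan in DMSO, A560.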

`CC(=O)Oc1c(C)c(C)c2c(c1C)CCC(C)(C(=O)O)O2` (stereo not given) yielded an Activity in the test with Aorta [1] of 0%.

In the test on Aorta [2], `Cc1c(C)c2c(c(C)c1OCc1c(S(=O)(=O)c3ccccc3)no[n+]1[O-])CCC(C)(CCCC(C)CCCC(C)CCCC(C)C)O2` (stereo not given) gave an Activity of 15%.

With `Cc1c(C)c2c(c(C)c1O)CC[C@@](C)(CCC[C@H](C)CCC[C@H](C)CCCC(C)C)O2` [ALPHA-TOCOPHEROL], the concentration for half-maximal inhibition (IC50) in the test on THP-1 and in the test with J774 was more than 500 µM in each case.

As for `CC(=O)Oc1c(C)c(C)c2c(c1C)CCC(C)(CCCC(C)CCCC(C)CCCC(C)C)O2` (stereo not drawn) [alpha-TOCHOPHERYL ACETATE], in the test with Aorta [1], the Activity is listed as 0%.

The values above are taken from ChEMBL document CHEMBL1139758, “Second generation of alpha-tocopherol analogs-nitric oxide donors: Synthesis, physicochemical, and biological characterization” (Bioorg Med Chem, 2007).
